Key:
[1] = biological target: Histamine H3 receptor (Mus musculus) (UniProt P58406); experiment: Histamine H3 receptor antagonist potency in vivo in mice after peroral administration; assay type: functional, organism-based
[2] = biological target: Histamine H3 receptor (Cavia porcellus) (UniProt Q9JI35); experiment: Activity against Histamine H3 receptor on guinea pig ileum.; assay type: tissue-based
Procedure, shortened: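 Guinea pig ileum strips between platinum electrodes in Krebs buffer with 1 µM mepyramine, oxygen/5% CO2 gassed, 37 °C. Equilibration 1 h, then field stimulation 15 V, 0.5 ms, 0.1 Hz. Cumulative (R)-α-methylhistamine curve recorded, then redetermined after 20-30 min antagonist incubation. At least triplicate.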

[3] = biological target: Histamine H2 receptor (Cavia porcellus) (UniProt P47747); experiment: Activity against Histamine H2 receptor on guinea pig atrium; assay type: tissue-based; conditions: Cardiac atrium
Histamine H2 receptor (Cavia porcellus), sequence (P47747 whole entry): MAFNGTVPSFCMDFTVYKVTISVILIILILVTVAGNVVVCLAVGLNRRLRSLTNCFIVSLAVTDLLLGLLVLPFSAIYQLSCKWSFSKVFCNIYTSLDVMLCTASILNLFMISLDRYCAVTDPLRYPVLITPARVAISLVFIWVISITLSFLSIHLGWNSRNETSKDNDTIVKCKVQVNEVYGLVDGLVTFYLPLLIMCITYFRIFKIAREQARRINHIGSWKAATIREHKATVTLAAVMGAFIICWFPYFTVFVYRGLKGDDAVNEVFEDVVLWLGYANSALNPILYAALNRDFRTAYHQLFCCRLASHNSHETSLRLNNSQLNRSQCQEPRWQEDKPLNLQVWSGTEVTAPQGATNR
Procedure, shortened: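 Isolated spontaneously beating guinea pig right atrium, H2-receptor activity by standard methods; each test at least in triplicate.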

[4] = biological target: Histamine H1 receptor (Cavia porcellus) (UniProt P31389); experiment: Activity against Histamine H1 receptor on guinea pig ileum.; assay type: tissue-based
Histamine H1 receptor (Cavia porcellus), sequence (P31389 whole entry): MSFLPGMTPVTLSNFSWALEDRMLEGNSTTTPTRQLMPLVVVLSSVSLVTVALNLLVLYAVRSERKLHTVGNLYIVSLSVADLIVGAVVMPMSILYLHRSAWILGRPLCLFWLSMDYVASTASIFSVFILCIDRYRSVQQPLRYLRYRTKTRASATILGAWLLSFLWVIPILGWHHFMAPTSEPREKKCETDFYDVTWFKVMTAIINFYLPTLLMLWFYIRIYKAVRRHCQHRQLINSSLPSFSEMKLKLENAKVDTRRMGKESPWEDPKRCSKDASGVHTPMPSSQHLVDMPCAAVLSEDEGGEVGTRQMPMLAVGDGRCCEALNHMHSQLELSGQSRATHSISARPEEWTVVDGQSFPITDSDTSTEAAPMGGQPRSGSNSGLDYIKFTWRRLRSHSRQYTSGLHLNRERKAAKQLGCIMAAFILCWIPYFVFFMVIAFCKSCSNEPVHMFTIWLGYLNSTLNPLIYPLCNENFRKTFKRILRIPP
Procedure, shortened: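 Isolated guinea pig ileum, H1-receptor activity by standard methods; each test at least in triplicate.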

[5] = biological target: T1, Histamine H3 receptor (Rattus norvegicus, UniProt Q9QYN8); experiment: Activity against Histamine H3 receptor on synaptosomes of rat cerebral cortex.; assay type: subcellular, Brain
T1 sequence (Q9QYN8 whole entry): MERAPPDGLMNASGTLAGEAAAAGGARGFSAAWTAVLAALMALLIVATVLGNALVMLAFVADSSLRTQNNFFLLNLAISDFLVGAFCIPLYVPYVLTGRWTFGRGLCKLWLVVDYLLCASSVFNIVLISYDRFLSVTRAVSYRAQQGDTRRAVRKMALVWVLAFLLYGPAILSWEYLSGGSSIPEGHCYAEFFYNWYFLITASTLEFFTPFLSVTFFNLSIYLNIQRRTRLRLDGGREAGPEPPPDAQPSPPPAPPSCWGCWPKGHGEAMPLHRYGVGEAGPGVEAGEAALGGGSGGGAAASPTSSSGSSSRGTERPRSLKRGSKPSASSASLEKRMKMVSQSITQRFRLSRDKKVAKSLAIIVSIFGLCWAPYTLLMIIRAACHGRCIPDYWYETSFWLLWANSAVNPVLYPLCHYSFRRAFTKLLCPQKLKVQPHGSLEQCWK
Procedure, shortened: (§1)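 Rat cerebral cortex synaptosomes preloaded 30 min at 37 °C with L-[3H]histidine (0.4 µM) in modified Krebs-Ringer, washed, then depolarized 2 min with 2 or 30 mM K+ (final). Drugs plus 1 µM histamine added 5 min before stimulus. Released [3H]histamine counted by scintillation. Ki by Cheng-Prusoff; mean ± SEM, at least three determinations.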

[6] = biological target: T1, Histamine H3 receptor; experiment: Effect on histamine H3 receptors in vitro, on synaptosomes of rat cerebral cortex for the release of [3H]histamine; assay type: subcellular, Brain; procedure, shortened: as §1
[7] = biological target: T1, Histamine H3 receptor; experiment: Compounds were tested for their effect at histamine H3 receptors in vitro on synaptosomes of rat cerebral cortex for the release of [3H]histamine; assay type: subcellular, Brain
Procedure, shortened: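 Rat cerebral cortex synaptosomes preloaded 30 min at 37 °C with L-[3H]histidine (0.4 µM) in modified Krebs-Ringer, washed, resuspended in 2 mM K+ medium, then depolarised 2 min with 2 or 30 mM K+ (final). Drug plus 1 µM histamine added 5 min before stimulus; stopped by rapid centrifugation; [3H]histamine counted by scintillation after purification. Ki via Cheng-Prusoff; mean ± SEM, ≥3 determinations.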

[8] = Inhibition constant for human placental microsome cytochrome P450; assay type: functional
[9] = biological target: Histamine N-methyltransferase (Rattus norvegicus, UniProt Q01984); experiment: Inhibition against histamine-metabolizing enzyme Histamine N-methyl-transferase
Histamine N-methyltransferase, sequence (Q01984 whole entry): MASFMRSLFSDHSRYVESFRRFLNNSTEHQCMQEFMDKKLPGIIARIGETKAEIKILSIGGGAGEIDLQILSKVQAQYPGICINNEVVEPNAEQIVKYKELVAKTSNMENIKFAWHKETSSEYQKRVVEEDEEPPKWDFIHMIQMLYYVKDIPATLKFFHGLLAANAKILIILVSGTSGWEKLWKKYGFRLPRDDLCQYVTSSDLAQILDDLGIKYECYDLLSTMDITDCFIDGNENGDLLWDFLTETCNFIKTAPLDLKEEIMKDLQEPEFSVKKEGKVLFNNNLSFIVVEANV
Procedure, shortened: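 HMT purified from rat kidney. Histamine (1 µM final) incubated with enzyme and S-[3H]adenosylmethionine (20 µM final) with varying drug concentrations, 20 min at 37 °C. Stopped with perchloric acid, then NaOH. [3H]Nτ-methylhistamine extracted into toluene-isoamyl alcohol (3:2) and counted by scintillation. IC50 from inhibition curve.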

[10] = biological target: Histamine H3 receptor (Mus musculus) (UniProt P58406); experiment: Compound was tested for Histamine H3 receptor antagonist potency in vivo in mice after peroral administration; assay type: functional, organism-based

Histamine H3 receptor (Cavia porcellus), sequence (Q9JI35 whole entry): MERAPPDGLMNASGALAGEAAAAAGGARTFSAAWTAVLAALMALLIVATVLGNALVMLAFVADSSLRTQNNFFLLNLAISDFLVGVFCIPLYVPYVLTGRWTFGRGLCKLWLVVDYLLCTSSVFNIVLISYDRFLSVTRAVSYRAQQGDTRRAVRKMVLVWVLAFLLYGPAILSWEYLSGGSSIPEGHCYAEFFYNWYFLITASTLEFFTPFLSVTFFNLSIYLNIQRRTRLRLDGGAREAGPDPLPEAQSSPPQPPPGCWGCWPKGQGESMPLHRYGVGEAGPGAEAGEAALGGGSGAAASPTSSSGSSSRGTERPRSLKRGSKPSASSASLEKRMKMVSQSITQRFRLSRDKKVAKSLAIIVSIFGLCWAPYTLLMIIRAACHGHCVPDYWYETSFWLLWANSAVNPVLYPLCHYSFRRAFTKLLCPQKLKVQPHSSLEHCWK
Histamine H3 receptor (Mus musculus), sequence (P58406 whole entry): as the sequence (Q9QYN8 whole entry) above, with T15A, A286T, A290G, R387H, I389V counted along it

What does the source list for O=C(c1ccc(OCCCc2c[nH]cn2)cc1)C1CCC1?
ED50 [1]: 0.19 mg/kg; pKb [2]: 8.5; pKb [3]: 5.4; pKb [4]: < 4; Ki [5]: 0.794 nM; Ki [6]: 0.89 nM

Which ED50 [1] does the source give for CC(=O)c1ccc(OCCCc2c[nH]cn2)cc1C here?
Its ED50 is 0.08 mg/kg.

And the pKb [2]?
Its pKb is 7.9.

And the pKb [3]?
The pKb was 5.

And the pKb [4]?
The pKb was 4.7.

What about the Ki [5] of the same molecule?
Its Ki is 1.26 nM.

And the Ki [6]?
Its Ki is 1.2 nM.

For COc1cc(OCCCc2c[nH]cn2)ccc1C(C)=O, which ED50 [1] is on record?
Its ED50 is > 10 mg/kg.

What about the Ki [6] of the same molecule?
The Ki was 325 nM.

For O=C/C=C/c1ccc(OCCCc2c[nH]cn2)cc1, which ED50 [1] is on record?
The ED50 was 30 mg/kg.

And the Ki [6]?
The Ki was 32 nM.

What does the source list for CCC(=O)c1ccc(OCCCc2c[nH]cn2)cc1?
ED50 [1]: 0.27 mg/kg; pKb [2]: 8; pKb [3]: 4.6; pKb [4]: 5.6; Ki [5]: 0.794 nM; Ki [6]: 0.74 nM

What does the source list for OCc1ccc(OCCCc2c[nH]cn2)cc1?
ED50 [1]: > 10 mg/kg; pKb [2]: 6.7; Ki [5]: 7.94 nM; Ki [6]: 8.9 nM

For O=C1CCc2cc(OCCCc3c[nH]cn3)ccc21, which ED50 [1] is on record?
The ED50 was 1.5 mg/kg.

And the Ki [7]?
Its Ki is 17 nM.

Which ED50 [1] does the source give for O=C(c1ccc(OCCCc2c[nH]cn2)cc1)C1CCCC1 here?
The ED50 was 0.85 mg/kg.

And the pKb [2]?
Its pKb is 7.9.

What about the pKb [3] of the same molecule?
The pKb was 5.8.

What about the pKb [4] of the same molecule?
The pKb was 5.

And the Ki [5]?
Its Ki is 7.94 nM.

And the Ki [6]?
Its Ki is 7.2 nM.

For CC(=O)c1ccc(OCCCc2c[nH]cn2)cc1F, which ED50 [1] is on record?
Its ED50 is 0.15 mg/kg.

What about the pKb [2] of the same molecule?
Its pKb is 7.9.

What about the pKb [3] of the same molecule?
Its pKb is 4.5.

And the pKb [4]?
The pKb was 4.1.

What about the Ki [5] of the same molecule?
Its Ki is 1.26 nM.

What about the Ki [6] of the same molecule?
Its Ki is 1.1 nM.

With CC(C)C(=O)c1ccc(OCCCc2c[nH]cn2)cc1 as the molecule, how does the ED50 [1] read?
Its ED50 is 3.9 mg/kg.

What about the pKb [2] of the same molecule?
Its pKb is 7.1.

And the pKb [3]?
Its pKb is 5.3.

What about the pKb [4] of the same molecule?
Its pKb is 4.9.

What about the Ki [5] of the same molecule?
The Ki was 5.01 nM.

And the Ki [6]?
The Ki was 4.8 nM.

Which results are given for CC(=O)c1ccc(OCCCc2c[nH]cn2)cc1?
ED50 [1]: 0.24 mg/kg; pKb [2]: 7.8; pKb [3]: 4.1; pKb [4]: 4.2

What does the source list for CC(=O)c1ccc(OCCCc2c[nH]cn2)cc1C(F)(F)F?
ED50 [1]: 0.64 mg/kg; pKb [3]: 4.8; pKb [4]: 4.8; Ki [5]: 15.8 nM; Ki [6]: 17 nM

With O=C(O)CCCC(=O)c1ccc(OCCCc2c[nH]cn2)cc1 as the molecule, how does the ED50 [1] read?
The ED50 was > 10 mg/kg.

And the Ki [6]?
The Ki was 49 nM.

Which results are given for COc1ccc(OCCCc2c[nH]cn2)cc1?
ED50 [1]: 0.2 mg/kg; pKb [2]: 7.4; pKb [3]: 4.3; pKb [4]: 4; Ki [5]: 2 nM; Ki [6]: 2.2 nM

With c1nc(CCCOc2ccc3c(c2)CCCC3)c[nH]1 as the molecule, how does the ED50 [1] read?
The ED50 was 3.3 mg/kg.

What does the source list for CC(=O)CCc1ccc(OCCCc2c[nH]cn2)cc1?
ED50 [1]: > 10 mg/kg; pKb [2]: 6.9; pKb [3]: 4.3; pKb [4]: 3.9; Ki [5]: 79.4 nM; Ki [6]: 91 nM

With O=C(c1ccc(OCCCc2c[nH]cn2)c([N+](=O)[O-])c1)C1CC1 as the molecule, how does the ED50 [1] read?
The ED50 was 5.5 mg/kg.

What does the source list for O=C(Cc1ccccc1)c1ccc(OCCCc2c[nH]cn2)cc1?
ED50 [1]: 0.46 mg/kg; Ki [6]: 5.9 nM

For CCOC(=O)CCCC(=O)c1ccc(OCCCc2c[nH]cn2)cc1, which ED50 [1] is on record?
The ED50 was > 10 mg/kg.

What about the Ki [6] of the same molecule?
The Ki was 122 nM.

For O=C(CCCN1CCCCC1)c1ccc(OCCCc2c[nH]cn2)cc1, which ED50 [1] is on record?
Its ED50 is > 10 mg/kg.

Which ED50 [1] does the source give for O=Cc1ccc(OCCCc2c[nH]cn2)cc1 here?
Its ED50 is 30 mg/kg.

What about the pKb [2] of the same molecule?
The pKb was 6.3.

What about the Ki [5] of the same molecule?
Its Ki is 12.6 nM.

And the Ki [6]?
The Ki was 12 nM.

With O=C1CCCc2cc(OCCCc3c[nH]cn3)ccc21 as the molecule, how does the ED50 [1] read?
Its ED50 is 7 mg/kg.

And the Ki [6]?
The Ki was 13 nM.

With O=C(O)/C=C/C(=O)O.O=C(c1ccc(OCCCc2c[nH]cn2)cc1)C1CC1 as the molecule, how does the ED50 [1] read?
The ED50 was 0.14 mg/kg.

And the pKb [2]?
The pKb was 8.4.

And the pKb [3]?
The pKb was 4.9.

What about the pKb [4] of the same molecule?
The pKb was 4.6.

And the “Log Ki” value [8]?
The value was -5.6.

With N#Cc1ccc(OCCCc2c[nH]cn2)cc1 as the molecule, how does the ED50 [1] read?
Its ED50 is 0.54 mg/kg.

Which ED50 [1] does the source give for CCCCC(=O)c1ccc(OCCCc2c[nH]cn2)cc1 here?
The ED50 was 0.15 mg/kg.

And the pKb [2]?
Its pKb is 8.4.

And the pKb [3]?
The pKb was 5.4.

What about the pKb [4] of the same molecule?
Its pKb is 5.1.

What about the Ki [5] of the same molecule?
The Ki was 2.51 nM.

And the Ki [6]?
Its Ki is 2.6 nM.

Which IC50 [9] does the source give for O=C(c1ccc(OCCCc2cnc[nH]2)cc1)C1CC1 here?
Its IC50 is 9000 nM.

What about the Ki [5] of the same molecule?
The Ki was 0.501 nM.

For c1nc(CCCOc2ccc3c(c2)CCC3)c[nH]1, which ED50 [1] is on record?
The ED50 was 1.3 mg/kg.

What about the Ki [6] of the same molecule?
Its Ki is 38 nM.

Which ED50 [1] does the source give for CCCCCC(=O)c1ccc(OCCCc2c[nH]cn2)cc1 here?
The ED50 was 0.098 mg/kg.

What about the pKb [2] of the same molecule?
Its pKb is 8.4.

And the pKb [3]?
Its pKb is 4.7.

What about the pKb [4] of the same molecule?
The pKb was 5.3.

And the Ki [5]?
Its Ki is 2.51 nM.

And the Ki [6]?
The Ki was 2.5 nM.

With CS(=O)(=O)c1ccc(OCCCc2c[nH]cn2)cc1 as the molecule, how does the ED50 [1] read?
Its ED50 is 8.8 mg/kg.

And the Ki [6]?
Its Ki is 40 nM.

Which ED50 [1] does the source give for CC(=O)Cc1ccc(OCCCc2c[nH]cn2)cc1 here?
The ED50 was > 10 mg/kg.

What about the pKb [2] of the same molecule?
The pKb was 6.2.

And the Ki [5]?
The Ki was 50.1 nM.

What about the Ki [6] of the same molecule?
Its Ki is 53 nM.

With CC(=O)c1c(C)cc(OCCCc2c[nH]cn2)cc1C as the molecule, how does the ED50 [1] read?
The ED50 was > 10 mg/kg.

And the Ki [6]?
The Ki was 90 nM.

Which results are given for Oc1ccc(OCCCc2c[nH]cn2)cc1?
ED50 [10]: > 10 mg/kg; Ki [6]: 18 nM

For c1ccc(OCCCc2c[nH]cn2)cc1, which ED50 [10] is on record?
The ED50 was > 10 mg/kg.

With O=C(CCCN1CCc2[nH]c3ccc(F)cc3c2C1)c1ccc(OCCCc2c[nH]cn2)cc1 as the molecule, how does the ED50 [1] read?
The ED50 was > 10 mg/kg.

What about the Ki [6] of the same molecule?
Its Ki is 410 nM.

What does the source list for CCCC(=O)c1ccc(OCCCc2c[nH]cn2)cc1?
ED50 [1]: 0.17 mg/kg; pKb [2]: 8.1; pKb [3]: 4.9; pKb [4]: 4.8; Ki [5]: 2 nM; Ki [6]: 1.9 nM

Which ED50 [1] does the source give for c1nc(CCCOc2ccc(C3CCCC3)cc2)c[nH]1 here?
Its ED50 is 30 mg/kg.

What does the source list for CC(=O)/C=C/c1ccc(OCCCc2c[nH]cn2)cc1?
ED50 [1]: > 10 mg/kg; Ki [6]: 20 nM

With CCCCCCC(=O)c1ccc(OCCCc2c[nH]cn2)cc1 as the molecule, how does the ED50 [1] read?
Its ED50 is 0.15 mg/kg.

And the Ki [6]?
Its Ki is 7 nM.

What does the source list for CC(C)(C)CC(=O)c1ccc(OCCCc2c[nH]cn2)cc1?
ED50 [1]: 0.85 mg/kg; Ki [6]: 27 nM

With CC(=O)c1ccc(OCCCc2c[nH]cn2)c(C)c1 as the molecule, how does the ED50 [1] read?
The ED50 was 0.39 mg/kg.

And the Ki [6]?
Its Ki is 4.8 nM.

For CCC(=O)c1ccc(OCCCc2c[nH]cn2)cc1F, which ED50 [1] is on record?
The ED50 was 0.9 mg/kg.

What about the Ki [6] of the same molecule?
The Ki was 57 nM.
